PubChem BioAssay
The source made the active and inactive calls.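 How the source made its calls, unless noted: active means viability at or under a set limit in both replicates, limit being median viability minus 3 SD (cut at about 48% in these data, passing the limit was not always enough); inconclusive means at or under the limit in just one replicate; inactive means at or above the limit in both replicates.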

Legend:
[1] = HUVEC growth inhibition – cell-based, human, primary screen (AID 575;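 active means viability at or below 30% in both replicate assays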;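 further: 100% = median of untreated cell wells with 0.1% DMSO on each plate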); conditions: HUVEC proliferation, CellTiter-Glo luminescence, 72 h; at 10 µM; stronger effect = lower value
Summary of the method: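 Test system: HUVEC primary cells. Quantity: 1250 endothelial cells in each well. Dosing: single-point 10 µM, DMSO 0.1% final. Incubation: 72 h treatment at 37 °C. Measured by: CTG luminescence. Control set: DMSO cell controls and MePR drug controls. Plate: collagen-coated 384-well format.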

[2] = H69AR cell proliferation blockers – human, duplicate replicates, primary screen (AID 580); conditions: H69AR lung tumor cells viability, ATP luminescence, 72 h; at 10 µM; stronger effect = lower value;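 further: 100% = mean luminescence of untreated wells and 0% = no signal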
[3] = MRP1 drug-resistance reversers in H69AR cells – cell-based, doxorubicin co-treatment, pilot screen (AID 601;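 active means viability loss from added drug above about 55%, and viability with drug at most 40%, in both replicates, limit read from the data, passing the limit was not always enough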); conditions: CellTiter-Glo, 72 h, at 10 µM; for differential viability (reversal): stronger effect = higher value
[4] = yeast transport mutant growth inhibition pilot in 384-well plates, post-Golgi transport modulator project (AID 636; in the data active means inhibition above about 31%); conditions: absorbance 615 nm, about 18 h, stronger effect = higher value
[5] = growth suppression of yeast trafficking mutant, preliminary HTS, modulators of trafficking downstream of Golgi apparatus project, 1536-format plate, OD 615 nm (AID 637; in the data active means inhibition above about 30%); conditions: yeast transport mutant growth, absorbance 615 nm, 18 h; stronger effect = higher value
[6] = H69AR cells + 2 uM doxorubicin, measured here: viability with 2 uM doxorubicin, stronger effect = lower value
[7] = H69AR cells, compound alone cytotoxicity

Structure (SMILES)	viability [1]	viability [2]	differential viability (reversal) ([3]; H69AR cells + 2 uM doxorubicin)	viability [3, 6] [%]	viability [3, 7] [%]	inhibition [4]	inhibition [5]
CCCCCC1NC(=O)NC1CCCCCC(=O)O (configuration not stated)	98.5% (inactive)	104% (inactive)	14.3% (inactive)	89.2	104	-0.91% (inactive)	-2.22% (inactive)
CS(=O)(=O)N1CCC(C(=O)NCCC2=CCCCC2)CC1	99.7% (inactive)	99.9% (inactive)	20.4% (inactive)	79.6	99.9	-5.73% (inactive)	-1.11% (inactive)
Cc1cc(C)n(Cc2nc3ccccc3n2C)n1	92.9% (inactive)	99% (inactive)	8.18% (inactive)	90.9	99	0.52% (inactive)	4.92% (inactive)
COCC(=O)NC(c1ccccc1)c1ccccc1	86.1% (inactive)	89.5% (inactive)	12.2% (inactive)	77.3	89.5	-5.84% (inactive)	3.81% (inactive)
COC(=O)c1ccc(CN(c2ccccc2OC)S(=O)(=O)c2cccs2)o1	98.8% (inactive)	86.2% (inactive)	-15.4% (inactive)	102	86.2	-6.88% (inactive)	-7.14% (inactive)
CCOc1ccc(C2/C(=C(/O)c3ccccc3)C(=O)C(=O)N2CCCN(C)C)cc1OC (configuration not stated)	111% (inactive)	100% (inactive)	7.23% (inactive)	92.9	100	-2.63% (inactive)	6.19% (inactive)
CCOC(=O)c1cccc(NC(=O)CCn2nnc3ccccc32)c1	89.9% (inactive)	98.6% (inactive)	9.72% (inactive)	88.9	98.6	-2.5% (inactive)	0.48% (inactive)
O=C(CSc1nc(-c2ccc(F)cc2)cs1)N1CCOCC1	122% (inactive)	94.4% (inactive)	19.2% (inactive)	75.2	94.4	-0.92% (inactive)	6.67% (inactive)
O=C(NC1CC2CCC1C2)C1COc2ccccc2O1 (configuration not stated)	100% (inactive)	87.9% (inactive)	4.5% (inactive)	83.4	87.9	-3.55% (inactive)	-2.38% (inactive)
COc1cccc(-c2nc(-c3ccc(NC(=O)Cc4ccccc4OC)cc3)no2)c1	85.3% (inactive)	90.6% (inactive)	12.8% (inactive)	77.8	90.6	9.09% (inactive)	-0.95% (inactive)
COc1ccccc1C(=O)Nc1c2c(nn1-c1cccc(C)c1C)CS(=O)(=O)C2	49.2% (inactive)	95.2% (inactive)	22.9% (inactive)	72.3	95.2	-4.13% (inactive)	1.94% (inactive)
CC(C)(C)C1CCc2c(sc3c2C(=O)NC(c2ccco2)N3)C1 (configuration not stated)	72.5% (inactive)	88.5% (inactive)	-10.4% (inactive)	98.9	88.5	1.97% (inactive)	-0.16% (inactive)
Cc1nc2cc(CO)ccc2n1C	93.1% (inactive)	98.1% (inactive)	9.13% (inactive)	89	98.1	-5.97% (inactive)	-1.9% (inactive)
CC(=O)N1C(=O)c2cccc3cccc(c23)C(=O)N1C(C)=O	96.1% (inactive)	91.8% (inactive)	-1.27% (inactive)	93	91.8	-1.05% (inactive)	-1.43% (inactive)
COc1cc2c(OC)cccc2cc1C(=O)O	95% (inactive)	88.2% (inactive)	2.57% (inactive)	85.7	88.2	-1.32% (inactive)	12.1% (inactive)
O=C(Nc1nnc(CCN2CCCCC2)s1)C1CCCCC1	93.4% (inactive)	91.9% (inactive)	7.11% (inactive)	84.7	91.9	-5.73% (inactive)	4.76% (inactive)
O=C(Nc1nc(-c2ccc(S(=O)(=O)N3CCCCCC3)cc2)cs1)c1cccs1	73.6% (inactive)	64.6% (inactive)	-4.63% (inactive)	69.2	64.6	-6.62% (inactive)	-3.81% (inactive)
Cc1ccc(Nc2nc(CSc3nnc(-c4cccs4)o3)cs2)cc1	78.7% (inactive)	90.5% (inactive)	-1.67% (inactive)	92.2	90.5	-4.8% (inactive)	-2.22% (inactive)
CCCc1nc2ccccc2c2nc(N)nn12	99.8% (inactive)	94.1% (inactive)	12.3% (inactive)	81.8	94.1	-5.26% (inactive)	0.95% (inactive)
O=C(CCCn1c(=O)c2sccc2n(Cc2ccc(F)cc2)c1=O)NCc1ccco1	51.1% (inactive)	27.4% (active)	-52% (inactive)	79.4	27.4	-0.39% (inactive)	-4.44% (inactive)
COc1ccc(N(CC(=O)Nc2ccc(F)c(Cl)c2)S(=O)(=O)c2c(C)noc2C)cc1	93.8% (inactive)	81.5% (inactive)	-7.84% (inactive)	89.3	81.5	-1.07% (inactive)	-6.83% (inactive)
